Data taken from paper PMC12138178 (The New Phytologist, 2025).
Values belong to the molecule of their own block, whether it stands above or below them.

Experiments:
MpPR10.5 protein [1] = biological target: T1, MpPR10.5 protein (Marchantia polymorpha, UniProt A0A2R6WRE7); assay: Intrinsic tryptophan fluorescence binding assay
T1 sequence (A0A2R6WRE7 1-149): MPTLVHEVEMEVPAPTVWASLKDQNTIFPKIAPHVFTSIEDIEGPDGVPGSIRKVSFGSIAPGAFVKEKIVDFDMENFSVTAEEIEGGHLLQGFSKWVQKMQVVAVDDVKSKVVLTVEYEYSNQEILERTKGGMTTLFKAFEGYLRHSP
Outline: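 His-SUMO-tagged PR10 protein, expressed in E. coli Rosetta-Gami 2 and purified by IMAC and size exclusion, used at 1.1 μM in 20 mM Tris pH 8.5, 200 mM NaCl. DMSO stocks of test compound at eight levels (0–20 mM or 0–4 mM) were diluted 10× in buffer and added. Incubated 5 min at 22°C. Excitation 280 nm, emission 340 nm. Six replicates; buffer controls subtracted. |ΔF|/F0 versus concentration was fitted to a one-site specific binding model to give Kd.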

MpPR10.5 protein [2] = biological target: T1, MpPR10.5 protein; assay: Naringenin chalcone oxidation assay; assay type: physicochemical; details: pH 7.5, 30 min
Outline: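 Run in 20 mM Tris pH 7.5 or 8.5 with 200 mM NaCl, either as buffer alone or with 15 μM His-SUMO-tagged PR10 protein. A blank was recorded first. Test compound was added from a 1.4 mM DMSO stock to 10 μM final. UV–Vis spectra (190–840 nm, 1 cm path) were taken every 1 min for 30 min, following the 377 and 322 nm peaks.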

Compound: O=C(/C=C/c1ccc(O)c(O)c1)c1ccc(O)cc1O [Butein]
- affinity for MpPR10.5 (in words) (MpPR10.5 protein [1]): high affinity

Compound: O=C1C[C@@H](c2ccc(O)cc2)Oc2cc(O)cc(O)c21 [Naringenin]
- stability under the experimental conditions (absorption peak at 322 nm) (MpPR10.5 protein [2]): remained completely stable

Compound: O=C(CCc1ccc(O)cc1)c1c(O)cc(O)cc1O [Phloretin]
- affinity for MpPR10.5 (in words) (MpPR10.5 protein [1]): high affinity

Further lines, results first:

- affinity for MpPR10.5 (in words) (MpPR10.5 protein [1]): very low affinity
- Kd (MpPR10.5 protein [1]; Kd (dissociation constant), His-SUMO-MpPR10.5 fusion protein, 20 mM Tris pH 8.5, 200 mM NaCl, 22°C, nd = not detected): > 119 µM
Compound: O=C(O)/C=C/c1ccccc1 [Cinnamic acid]

- affinity for MpPR10.5 (in words) (MpPR10.5 protein [1]): high affinity
Compound: O=C(/C=C/c1ccc(O)cc1)c1ccc(O)cc1O [Isoliquiritigenin]

- affinity for MpPR10.5 (in words) (MpPR10.5 protein [1]): no affinity
Compound: O=C(O)C=Cc1ccc(O)cc1 [p-Coumaric acid]
